Measurements as given in ChEMBL document CHEMBL1799988, “Novel chalcone derivatives as potent Nrf2 activators in mice and human lung epithelial cells” (J Med Chem, 2011).
Activity calls are given as the source filed them. The calls are words filed in the database; no cut-off is given here.

Key:
Mus musculus [1] = assay: Induction of Nrf2-mediated GCLM gene expression in small intestine of C57BL/6 mouse at 50 mg/kg, po administered as single dose measured after 24 hrs by RT-PCR analysis related to control; type: functional
How it was run: (§1)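 Male C57BL/6 mice (7 weeks, AIN 76A diet; n=4) given a single 50 mg/kg oral gavage of compound, sulforaphane, or vehicle (10% DMSO + 10% Cremophor EL + 80% PBS). Small intestine harvested 24 h later; GCLM and NQO1 mRNA measured by TaqMan qRT-PCR with β-actin normalization.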

[2] = Cytotoxicity against human BEAS2B cells assessed as cell viability after 24 hrs by MTT assay; type: cell-based, BEAS-2B; set-up: concentration or dose not given beside the values; conditions: read-out: Activity
How it was run: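 Beas-2B cells treated with compound or DMSO vehicle (0.1%) for 24 h; MTT (5 mg/ml in serum-free medium) added for the last 4 h, formazan dissolved in DMSO after PBS wash, absorbance read at 570 nm. Viability also checked by trypan blue exclusion.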

[3] = molecular target: T1, Nuclear factor erythroid 2-related factor 2 (Homo sapiens) (UniProt Q16236); assay: Induction of Nrf2-mediated GCLM gene expression in human BEAS2B cells at 10 uM after 16 hrs by RT-PCR analysis relative to untreated control; type: functional, cell-based
T1 sequence (whole entry): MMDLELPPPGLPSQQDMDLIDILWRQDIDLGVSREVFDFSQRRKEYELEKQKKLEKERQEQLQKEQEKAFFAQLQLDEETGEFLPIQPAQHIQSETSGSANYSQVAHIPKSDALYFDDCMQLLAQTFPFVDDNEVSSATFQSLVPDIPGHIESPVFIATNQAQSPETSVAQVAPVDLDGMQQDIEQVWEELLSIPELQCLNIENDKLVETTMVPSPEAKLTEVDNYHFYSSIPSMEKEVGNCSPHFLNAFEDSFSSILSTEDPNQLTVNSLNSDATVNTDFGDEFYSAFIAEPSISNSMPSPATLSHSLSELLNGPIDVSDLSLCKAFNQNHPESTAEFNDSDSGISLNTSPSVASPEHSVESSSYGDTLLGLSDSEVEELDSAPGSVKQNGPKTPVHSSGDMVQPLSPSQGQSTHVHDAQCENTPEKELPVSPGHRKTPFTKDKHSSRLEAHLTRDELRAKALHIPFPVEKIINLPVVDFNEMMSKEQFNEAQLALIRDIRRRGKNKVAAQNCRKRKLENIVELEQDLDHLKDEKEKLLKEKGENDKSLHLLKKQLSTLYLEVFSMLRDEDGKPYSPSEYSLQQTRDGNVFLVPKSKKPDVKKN
How it was run: (§2)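 Beas-2B cells (DMEM:F12, 10% FBS) plated 24 h, then exposed to 10 µM compound in DMSO (final ≤0.1%) for 16 h; sulforaphane as positive control. Total RNA extracted, reverse transcribed with random hexamers, GCLM and NQO1 mRNA quantified by TaqMan qRT-PCR, fold change vs DMSO. Representative of 3 independent experiments, quadruplicate wells.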

[4] = molecular target: T1, Nuclear factor erythroid 2-related factor 2 (Homo sapiens); assay: Induction of Nrf2-mediated NQO1 gene expression in human BEAS2B cells at 10 uM after 16 hrs by RT-PCR analysis relative to untreated control; type: functional, cell-based; how it was run: as §2
Mus musculus [5] = assay: Induction of Nrf2-mediated NQO1 gene expression in small intestine of C57BL/6 mouse at 50 mg/kg, po administered as single dose measured after 24 hrs by RT-PCR analysis related to control; type: functional; how it was run: as §1

SMILES | Activity (Mus musculus [1]) | viability at 24 h [2] | fold change (FC) [3] | fold change (FC) [4] | Activity (Mus musculus [5])
COc1cccc(OC)c1C(=O)/C=C/c1ccccc1C(F)(F)F | Active | 101% | 5.7 | 5.3 | Active
COc1ccc(OC)c(C(=O)/C=C/c2ccccc2)c1 |  |  | 3 | 2.6 | 
COc1ccc(C(=O)/C=C/c2ccccc2)c(OC)c1OC |  |  | 2.4 | 2.4 | 
COc1cc(OC)c(C(=O)/C=C/c2ccccc2[N+](=O)[O-])c(OC)c1 |  |  | 2.6 | 2 | 
COc1cccc(OC)c1C(=O)/C=C/c1ccccc1 |  |  | 2.5 | 1.9 | 
O=C(/C=C/c1ccccc1)c1ccccc1 |  |  | 0.7 | 1.8 | 
COc1ccccc1C(=O)/C=C/c1ccccc1[N+](=O)[O-] |  |  | 1.9 | 1.4 | 
COc1cc(C(=O)/C=C/c2ccccc2)cc(OC)c1OC |  |  | 0.7 | 0.7 | 
COc1cccc(C(=O)/C=C/c2ccccc2C(F)(F)F)c1 | Active | 96.6% | 5.6 | 4.3 | Active
COc1cc(OC)cc(C(=O)/C=C/c2ccccc2[N+](=O)[O-])c1 |  | 90.9% | 3.4 | 4.1 | 
COc1ccc(C(=O)/C=C/c2ccccc2[N+](=O)[O-])c(OC)c1 |  |  | 2.7 | 3.3 | 
COc1ccc(C(=O)/C=C/c2ccccc2[N+](=O)[O-])cc1 |  | 93.2% | 4.6 | 4.3 | 
COc1cccc(OC)c1C(=O)/C=C/c1cccc(C(F)(F)F)c1 |  |  | 1.8 | 0.6 | 
COc1ccc(C(=O)/C=C/c2ccc(C(F)(F)F)cc2)cc1OC |  |  | 3.5 | 2.7 | 
COc1cc(OC)c(C(=O)/C=C/c2cccc(C(F)(F)F)c2)c(OC)c1 |  |  | 1.4 | 0.7 | 
COc1cccc(C(=O)/C=C/c2ccc(C(F)(F)F)cc2)c1 |  |  | 2.9 | 3.1 | 
O=C(/C=C/c1ccccc1C(F)(F)F)c1ccccc1 | Active | 145% | 5 | 5.3 | Active
COc1ccc(C(=O)/C=C/c2ccccc2C(F)(F)F)c(OC)c1 | Active | 105% | 5.4 | 4.5 | Active
COc1ccc(C(=O)/C=C/c2ccccc2)c(OC)c1 |  |  | 2.7 | 2.8 | 
COc1ccc(OC)c(C(=O)/C=C/c2ccccc2C(F)(F)F)c1 |  |  | 4.4 | 2.7 | 
COc1ccccc1C(=O)/C=C/c1cccc(C(F)(F)F)c1 |  |  | 3.9 | 2.9 | 
C[S+]([O-])CCCCN=C=S (stereo not drawn) [SULFORAPHANE] | Active | 97.3% | 2.7 | 3.6 | Active
COc1ccc(C(=O)/C=C/c2ccccc2C(F)(F)F)cc1 | Active | 96% | 5.4 | 4.6 | Active
COc1cc(OC)cc(C(=O)/C=C/c2cccc(C(F)(F)F)c2)c1 |  | 108% | 3.8 | 3.9 | 
COc1cc(OC)c(C(=O)/C=C/c2ccccc2)c(OC)c1 |  |  | 3.1 | 1.8 | 
COc1cc(OC)cc(C(=O)/C=C/c2ccccc2C(F)(F)F)c1 |  | 87.1% | 4 | 3.7 | 
COc1ccc(OC)c(C(=O)/C=C/c2ccccc2[N+](=O)[O-])c1 |  |  | 1.7 | 0.7 | 
COc1cc(C(=O)/C=C/c2ccccc2[N+](=O)[O-])cc(OC)c1OC |  |  | 1.2 | 0.7 | 
COc1cccc(C(=O)/C=C/c2cccc(C(F)(F)F)c2)c1 |  | 95.3% | 4.6 | 3.5 | 
COc1cccc(C(=O)/C=C/c2ccccc2[N+](=O)[O-])c1 |  |  | 2.9 | 2.7 | 
